Source: PubChem
An excerpt weighted towards active compounds, which were near 1.9% of everything screened.
FN deposition inh: fibronectin deposition inhibition. inhibition, % at 12.6 µM. hit rate 0.086% among 350,000. AH1F fibroblasts, Alexa488-fibronectin deposition fluorescence, overnight. AID 743247;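 active = mean inhibition across replicates of 30% or more, regardless of how many single replicates reach that level; inconclusive = mean under 30% yet at least half of replicates reach 30%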;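 note: positive control wells lacked labelled fibronectin entirely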
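material = AH1F fibroblast monolayer depositing Alexa488-labelled fibronectin into matrix | amount = 10000 AH1F cells/well | buffer or medium = DMEM plus 2% serum, read in PBS | incubation = 1 h cell adhesion before compound, then overnight fibronectin incubation | detection = fluorescence at 485 nm excitation, 525 nm emission | evaluation = percent inhibition as loss of matrix-bound fibronectin fluorescence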
Cneo AK release: Cryptococcus neoformans lysis via adenylate kinase release | AID 651654 | C. neoformans lysis, adenylate kinase release luminescence, 4 h; normalised: neutral wells 0, clomiphene wells 100 | hit rate 0.2% among 360,000 | lysis activity, % at 15 µM;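 active = mean lysis activity across replicates of at least 80%, whatever share of replicates individually reach that level; inactive = mean lysis activity below 80%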
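Material: C. neoformans cells; Schedule: 4 h static compound exposure, 37 °C, read 1 h post-reagent; Measured by: adenylate kinase release luminescence; Read-out: signal increase indicating cell lysis; Controls: Clomiphene as positive lysis control.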
PGC1a acetyl inh: modulators of PGC1a acetylation; U2OS PGC1a acetylation, AlphaScreen anti-acetyl-lysine; with virally co-expressed GCN5 acetyltransferase; inhibition, % at 15.6 µM; hit rate 0.17% among 350,000;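 active = every replicate shows inhibition of at least 40%; inconclusive = mean inhibition at least 40% but some replicate below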;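 note: 0% = neutral control wells and 100% = positive control wells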
Xi reactivation: activators of X-chromosome reactivation in mouse fibroblasts | XiGFP mouse fibroblasts, % GFP-positive cells imaging, 3 d; cells co-treated with 5-aza-dC sensitizer; scaled so ellipticine positive control = 100% | activation, % at 7.58 µM | hit rate 0.055% among 360,000;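 active = mean normalized replicate activation at least 10% and every replicate at or above 10%; inconclusive = only one of the two criteria met; inactive = mean below 10% and not all replicates reach 10%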;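 note: 0% = median of on-plate neutral control wells and 100% = ellipticine 6 µM median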
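System: 68-5-11 XiGFP fibroblast line | Buffer or medium: DMEM containing 5-aza-dC | Compound: Single point | Times: Compounds 3 days, fix/stain 15 min at room temperature | Benchmarks: Positive control ellipticine, 6 µM final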
DENV2 CPE rescue: inhibitors of DENV2 cytopathic effect. hit rate 1.7% among 350,000. CPE inhibition, % at 9.99 µM. DENV2-infected cells, cytopathic effect rescue, plate reader; in the data active = CPE inhibition above about 20%, passing the limit was not always enough; inconclusive = no clear call, values can overlap the other calls; tested in BHK-21 cells;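 note: 0% = median of neutral control wells and 100% = median of positive control wells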
CFTR F508del cor: CFTR F508del correction in bronchial cells; CFBE cells, YFP halide quenching; stimulated with forskolin plus potentiator P3; % fluorescence drop versus neutral controls; activity (quench increase), % at 7.58 µM; hit rate 0.36% among 350,000;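 active = mean added fluorescence quench of at least 8% versus neutral control, with both replicates also reaching 8%; inconclusive = only one of the mean or replicate conditions met; inactive = mean below 8% and not both replicates reaching 8%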;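 note: cells transiently co-express mutant CFTR-F508del with the halide-sensitive YFP; corrector assay measuring rescue of mutant channel to the surface after 24 h compound exposure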
Numbers without * were called inactive; ? = inconclusive; . = no result given; ! = a repeat was not active.

SMILES | FN deposition inh | Cneo AK release | PGC1a acetyl inh | Xi reactivation | DENV2 CPE rescue | CFTR F508del cor
O=C1NC2C(O)C(O)C(O)C(O)C2c2cc3c(c(O)c21)OCO3 (stereo not drawn) | 5.0 | . | . | -0.1 | ? | -1.0
O=C1NC2C(=CC(O)C(O)C2O)c2cc3c(cc21)OCO3 (stereo not drawn) | 15.7 | . | 85.4* | 0.5 | 4.2 | -2.1
O=C(Cc1cccnc1)N1CCCCN2[C@H](C1)[C@H](c1ccc(C#CC3CC3)cc1)[C@@H]2CO | . | 1.1 | 0.5 | . | -2.4 | -0.9
CC(=O)N1[C@@H]2Cn3c(ccc(-c4cccc(C(=O)N(C)C)c4)c3=O)[C@H]1[C@@H](C(=O)O)[C@@H]2CO | . | . | . | 0.0 | . | .
O=C(Cc1ccccn1)N1CCCCN2[C@H](CO)[C@H](c3ccc(-c4ccccc4)cc3)[C@H]2C1 | . | -1.5 | 0.1 | 0.1 | -5.6 | -0.1
COc1ccc(C#Cc2ccc([C@@H]3[C@@H](CO)N4CCCCN(C(=O)Cc5ccncc5)C[C@H]34)cc2)cc1 | . | 49.3 | 11.4 | 0.1 | 9.0 | 5.2
CN(C)CC#Cc1ccc([C@@H]2[C@H](CO)N3CCCCN(C(=O)Cc4ccccn4)C[C@@H]23)cc1 | -4.2 | -0.2 | 9.8 | 0.0 | 15.6 | 1.5
CC(C)NC(=O)N1C[C@@H]2C(c3ccc(Br)cc3)[C@H](C1)N2C (stereo partly drawn) | 0.9 | . | . | 0.1 | . | .
CCCC#Cc1ccc([C@@H]2[C@@H](CO)N3CCCCN(C(=O)Cc4ccccn4)C[C@H]23)cc1 | . | -0.8 | 6.4 | -0.1 | 2.1 | 0.7
CN1[C@@H]2CN(S(C)(=O)=O)C[C@H]1C2c1ccc(Br)cc1 (stereo partly drawn) | -0.5 | . | . | 0.3 | . | .
O=C1NC(=O)C(=Cc2ccc(OCC(=O)N3CCOCC3)cc2)C(=O)N1 | 9.7 | . | . | 0.0 | 63.7* | -2.5
COC(=O)C1=C(c2ccc(F)cc2OCc2ccccc2)C[C@@H]2CC[C@H]1N2C(=O)NCc1cccc(F)c1 | -11.0 | -0.4 | -24.1 | 0.0 | ? | 1.3
CC(C)NC(=O)N1[C@@H]2Cn3c(ccc(-c4cccc(C(=O)N(C)C)c4)c3=O)[C@H]1[C@@H](C(=O)O)[C@@H]2CO | . | 51.8 | . | 0.4 | 3.1 | .
CC=Cc1ccc2n(c1=O)C[C@H]1[C@H](CO)[C@@H](C(=O)OC)[C@@H]2N1S(=O)(=O)c1cccc(C)c1 (mixture of isomers) | . | 0.8 | . | 0.2 | -6.0 | .
c1ccc2nc(N3CCNCC3)ccc2c1 | 3.1 | 4.7 | -6.1 | 0.2 | -4.3 | 9.8*!
CCC1(CC)C(=O)C=CNC1=O | -3.1 | -1.2 | ? | 0.2 | -4.1 | 29.2*
Cc1cc(OCc2nn[nH]n2)c2c3c(c(=O)oc2c1)CCCC3 | -1.2 | . | . | . | . | .
C[C@H]1C[C@@H](C)C(=O)[C@@H]([C@H](O)CC2CC(=O)NC(=O)C2)C1 | . | 12.7 | 68.3* | . | 123.6* | -1.6
O=S(=O)(NC1CCCCCCC1)OCC(Cl)(Cl)Cl | 4.7 | -0.5 | -7.3 | 0.0 | 33.9* | 0.5
O=C(Cc1ccccc1)N1CCCCN2[C@H](CO)[C@H](c3ccc(C#Cc4ccccc4)cc3)[C@@H]2C1 | . | 2.0 | -22.4 | 0.1 | -0.1 | -1.2
CC1(C)CN(S(=O)(=O)OCC(Cl)(Cl)Cl)C(=O)N1 | 8.8 | -0.2 | -13.1 | 0.1 | 13.4 | 1.0
O=C1NC2C(=CC(O)C(O)C2O)c2cc3c(c(O)c21)OCO3 (stereo not drawn) | 21.1 | . | 62.7* | -0.2 | 87.6* | -0.7
CCC(=O)N1[C@@H]2c3ccc(-c4ccc(F)cc4)c(=O)n3C[C@H]1[C@H](CO)[C@H]2C(=O)OC | . | -1.1 | . | -0.1 | -1.8 | .
CC(C)C[C@@H]1COc2cccc(N3CCN(C)CC3)c2S(=O)(=O)N1 | . | . | . | 0.1 | -12.0 | 12.0*
COC(=O)C1=C(c2ccc(F)cc2OCc2ccccc2)C[C@@H]2CC[C@H]1N2C(=O)NCc1ccccc1 | -7.0 | 1.7 | . | 0.0 | 67.9* | -1.0
SMILES | FN deposition inh | Cneo AK release | PGC1a acetyl inh | Xi reactivation | DENV2 CPE rescue | CFTR F508del cor
CCCC#Cc1ccc([C@H]2[C@H]3CN(C(=O)Cc4ccccn4)CCCCN3[C@H]2CO)cc1 | . | 0.3 | -4.7 | -0.1 | 20.6* | -2.6
NP(=O)(OCCCc1ccccc1)Oc1ccc(Cl)cc1 (stereo not drawn) | -13.6 | -4.7 | -12.9 | 0.0 | 20.2* | -0.7
COC(=O)[C@H]1[C@H](CO)[C@H]2Cn3c(ccc(-c4cccc(OC)c4)c3=O)[C@@H]1N2C(=O)c1ccccc1F | . | 0.9 | 0.4 | 0.0 | 9.3 | 1.1
Cc1cc(OCc2ccc([N+](=O)[O-])cc2)c2c3c(c(=O)oc2c1)CCCC3 | -2.4 | 0.6 | . | 0.0 | 151.3* | 5.4
CS(=O)(=O)N1C[C@@H]2N[C@H](C1)C2c1ccccc1 (stereo partly drawn) | -3.7 | . | . | 0.2 | . | .
C=CCc1cc(OC)c2c(c1)OCO2 | . | 1.3 | -5.8 | . | 13.9 | -3.4
O=C(Cc1ccccn1)N1CCCCN2[C@H](C1)[C@@H](c1ccc(-c3ccccc3)cc1)[C@@H]2CO | . | -1.3 | 8.5 | 0.0 | 20.7* | 3.8
COC(=O)[C@@H]1[C@@H](CO)[C@@H]2Cn3c(cccc3=O)[C@H]1N2C(=O)C1CCC1 | . | 1.2 | . | . | 2.3 | 2.5
O=[N+]([O-])c1ccc(N2CCOCC2)c2c1no[n+]2[O-] | 29.7 | -5.8 | 83.9* | 1.9 | -11.8 | 12.4*
O=C(O)C(O)(c1ccccc1)C1CCCC1 (stereo not drawn) | 32.6* | 1.4 | -3.3 | . | . | .
Cc1ccc(-c2nc3ccccc3c(=O)n2-c2nccs2)cc1 | -6.4 | -1.0 | 0.7 | . | . | .
O=C(O)[C@H]1[C@H](CO)[C@H]2Cn3c(ccc(-c4cccnc4)c3=O)[C@@H]1N2S(=O)(=O)c1ccccc1F | . | -2.8 | . | 0.5 | -10.1 | -0.2
C=CCc1ccc2c(c1)OCO2 | . | . | . | . | 93.0* | 0.2
CN(C)CC#Cc1ccc([C@H]2[C@@H](CO)N3CCCCN(C(=O)Cc4ccccn4)C[C@H]23)cc1 | -4.7 | -2.3 | -1.8 | 0.1 | 30.4* | -0.9
CC1=CC(=C2C(=O)NC(=S)NC2=O)C=C(C(F)(F)F)N1Cc1ccccc1 | 14.8 | . | 87.5* | 0.4 | 2.4 | 7.6
C=CC1CN2CCC1C[C@@H]2CO (stereo partly drawn) | . | 0.8 | 20.1 | . | 20.2* | -1.1
Nc1cnn(-c2ccccc2)c(=O)c1Cl | 0.1 | -6.4 | 10.1 | 0.0 | 30.3* | -0.5
O=C(O)[C@H]1[C@H](CO)[C@H]2Cn3c(ccc(-c4ccncc4)c3=O)[C@@H]1N2S(=O)(=O)c1ccccc1F | 10.2 | 6.6 | . | 0.1 | -1.0 | .
CC=Cc1ccc2n(c1=O)C[C@H]1[C@H](CO)[C@@H](C(=O)O)[C@@H]2N1S(=O)(=O)c1ccccc1C (mixture of isomers) | . | -0.8 | . | 0.0 | 0.5 | 0.0
O=C(Cc1ccncc1)N1CCCCN2[C@H](CO)[C@H](c3ccc(C#Cc4ccccc4F)cc3)[C@@H]2C1 | 11.0 | -0.9 | 2.7 | 0.1 | -0.5 | 2.7
